Results published in ChEMBL document CHEMBL2177002, “Antifungal spectrum, in vivo efficacy, and structure-activity relationship of ilicicolin h” (ACS Med Chem Lett, 2012).
Converted amounts (≈) assume the structure as drawn. The source made the active and inactive calls. The rule behind the calls is not given here.

Key:
[1] = test system: Candida albicans; assay: Ratio of MIC for Candida albicans 8 harboring cytochrome b G37S mutant to MIC for wild type Candida albicans; format: functional
[2] = Oral bioavailability in mouse; format: ADME, organism-based; conditions: in vivo
[3] = test system: Candida albicans; assay: Ratio of MIC for Candida albicans 11 harboring cytochrome b G37C mutant to MIC for wild type Candida albicans; format: functional
[4] = test system: Saccharomyces cerevisiae; assay: Antifungal activity against Saccharomyces cerevisiae MY 2141 in glycerol-based medium after 24 hrs by NCCLS broth microdilution method; format: functional; conditions: MY 2141, 24 h
[5] = test system: Pichia kudriavzevii; assay: Antifungal activity against Candida krusei CLY 549 after 24 hrs by NCCLS broth microdilution method; format: functional; conditions: CLY 549, 24 h
[6] = test system: Candida albicans; assay: Antifungal activity against Candida albicans MY 1055 in glycerol-based medium after 24 hrs by NCCLS broth microdilution method; format: functional; conditions: MY 1055, 24 h
[7] = test system: Candida albicans; assay: Antifungal activity against Candida albicans MY 1055 infected in DBA/2 mouse assessed as reduction in kidney fungal burden administered as ip tid; format: functional; conditions: MY 1055, Kidney
[8] = test system: Candida albicans; assay: Ratio of MIC for Candida albicans 4 harboring cytochrome b G37S mutant to MIC for wild type Candida albicans; format: functional
[9] = Inhibition of Saccharomyces cerevisiae MY 2141 electron transport protein complex 1/3 using ethanol as substrate assessed as decrease in oxygen consumption measured for 3 mins
[10] = test system: Candida albicans; assay: Antifungal activity against Candida albicans MY 1055 infected in DBA/2 mouse assessed as reduction in kidney fungal burden administered as po bid for 2 days post infection measured after 4 days; format: functional; conditions: MY 1055, Kidney
Summary of the method: (§1)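 DBA/2 mice infected intravenously with 5.4 × 10⁴ cfu of C. albicans MY1055. Dosed orally twice daily for 2 days in 10% aqueous DMSO at 50, 25, 12.5 and 6.25 mg/kg. Kidney Candida burden determined 4 days after infection and compared with vehicle-treated controls by Excel t test (p < 0.05). ED90 is the dose giving 90% reduction of kidney C. albicans.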

[11] = test system: Candida albicans; assay: Antifungal activity against Candida albicans MY 1055 in glucose-based medium after 24 hrs by NCCLS broth microdilution method; format: functional; conditions: MY 1055, 24 h
[12] = test system: Candida albicans; assay: Antifungal activity against fluconazole-resistant Candida albicans MY 2301 after 24 hrs by NCCLS broth microdilution method; format: functional; conditions: MY 2301, 24 h
[13] = test system: Candida albicans; assay: Ratio of MIC for Candida albicans 3 harboring cytochrome b G37D mutant to MIC for wild type Candida albicans; format: functional
[14] = Inhibition of Saccharomyces cerevisiae MY 2141 electron transport protein complex 1/3 using glycerol-3-phosphate as substrate assessed as decrease in oxygen consumption measured for 3 mins
[15] = test system: Candida albicans; assay: Ratio of MIC for Candida albicans 7 harboring cytochrome b G37D mutant to MIC for wild type Candida albicans; format: functional
[16] = Inhibition of Candida albicans MY 1055 NADH:cytochrome c oxidoreductase; conditions: read-out: IC50
[17] = test system: Cryptococcus neoformans; assay: Antifungal activity against Cryptococcus neoformans MY 2061 infected in DBA/2 mouse assessed as reduction in spleen fungal burden at 100 mg/kg, ip bid; format: functional, organism-based; design: dose 100 mg/kg
Summary of the method: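 Mice with disseminated C. neoformans MY2061 infection (8 × 10⁵ cfu/mouse). Dosed twice daily at 100 or 50 mg/kg, oral or intraperitoneal, in 5% aqueous DMSO. Spleen burden measured as log cfu/g of spleen and compared by Excel t test (p < 0.05).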

[18] = Inhibition of Saccharomyces cerevisiae MY 2141 electron transport protein complex 1/3 using NADH as substrate assessed as decrease in oxygen consumption measured for 3 mins
[19] = test system: Candida albicans; assay: Antifungal activity against Candida albicans MY 1055 after 24 hrs by NCCLS broth microdilution method; format: functional; conditions: MY 1055, 24 h
[20] = test system: Candida albicans; assay: Ratio of MIC for Candida albicans 15 harboring cytochrome b G37S mutant to MIC for wild type Candida albicans; format: functional
[21] = test system: Candida albicans; assay: Ratio of MIC for Candida albicans 10 harboring cytochrome b S20I mutant to MIC for wild type Candida albicans; format: functional
[22] = Selectivity ratio of IC50 for bovine NADH:cytochrome c oxidoreductase to IC50 for Saccharomyces cerevisiae MY 2141 NADH:cytochrome c oxidoreductase
[23] = test system: Candida albicans; assay: Ratio of MIC for Candida albicans 5 harboring cytochrome b G37D mutant to MIC for wild type Candida albicans; format: functional
[24] = test system: Candida albicans; assay: Antifungal activity against Candida albicans SC 53124 after 24 hrs by NCCLS broth microdilution method; format: functional; conditions: SC 53124, 24 h
[25] = test system: Aspergillus flavus; assay: Antifungal activity against Aspergillus flavus MF 383 after 24 hrs by NCCLS broth microdilution method; format: functional, organism-based
[26] = test system: Candida albicans; assay: Antifungal activity against Candida albicans MY 1055 infected in DBA/2 mouse assessed as reduction in kidney fungal burden at 50 mg/kg, po bid administered 2 days post infection measured after 4 days relative to vehicle-treated control; format: functional, organism-based; design: dose 50 mg/kg; summary of the method: as §1
[27] = test system: Nakaseomyces glabratus; assay: Antifungal activity against Candida glabrata MY 1381 after 24 hrs by NCCLS broth microdilution method; format: functional; conditions: MY 1381, 24 h
[28] = test system: Meyerozyma guilliermondii; assay: Antifungal activity against Candida guilliermondii CLY 346 after 24 hrs by NCCLS broth microdilution method; format: functional; conditions: CLY 346, 24 h
[29] = Inhibition of bovine ubiquinol-cytochrome c reductase after 2 mins by stopped flow rapid scanning spectroscopy; design: species or system Bos taurus
[30] = test system: Saccharomyces cerevisiae; assay: Antifungal activity against Saccharomyces cerevisiae MY 2141 in glucose-based medium after 24 hrs by NCCLS broth microdilution method; format: functional; conditions: MY 2141, 24 h
[31] = Clearance in mouse; format: ADME, organism-based; conditions: in vivo
[32] = test system: Candida albicans; assay: Antifungal activity against Candida albicans after 24 hrs by NCCLS broth microdilution method in presence of 10% mouse plasma; format: functional
[33] = test system: Aspergillus fumigatus; assay: Antifungal activity against Aspergillus fumigatus MF 5668 after 24 hrs by NCCLS broth microdilution method; format: functional; conditions: MF 5668, 24 h
[34] = test system: Cryptococcus neoformans; assay: Antifungal activity against Cryptococcus neoformans H 99 after 40 hrs by NCCLS broth microdilution method; format: functional; conditions: H 99, 40 h
[35] = test system: Meyerozyma guilliermondii; assay: Antifungal activity against Candida guilliermondii CLY 308 after 24 hrs by NCCLS broth microdilution method; format: functional; conditions: CLY 308, 24 h
[36] = Inhibition of Saccharomyces cerevisiae MY 2141 electron transport protein complex 4 using ascorbate/TMPD as substrate assessed as decrease in oxygen consumption measured for 3 mins
[37] = test system: Candida albicans; assay: Ratio of MIC for Candida albicans 16 harboring cytochrome b Q22E mutant to MIC for wild type Candida albicans; format: functional
[38] = test system: Candida albicans; assay: Ratio of MIC for Candida albicans 14 harboring cytochrome b G37S mutant to MIC for wild type Candida albicans; format: functional
[39] = test system: Nakaseomyces glabratus; assay: Antifungal activity against Candida glabrata CLY 574 after 24 hrs by NCCLS broth microdilution method; format: functional; conditions: CLY 574, 24 h
[40] = test system: Clavispora lusitaniae; assay: Antifungal activity against Candida lusitaniae MY 1396 after 24 hrs by NCCLS broth microdilution method; format: functional; conditions: MY 1396, 24 h
[41] = Inhibition of Saccharomyces cerevisiae MY 2141 cytochrome b-c1 complex Qn site in ubiquinol:Cytochrome c reductase
[42] = test system: Saccharomyces cerevisiae; assay: Antifungal activity against Saccharomyces cerevisiae MY 2141 assessed as inhibition of whole cell oxygen consumption at 0.003 ug/mL after 15 mins; format: functional; conditions: MY 2141, 0.25 h
[43] = test system: Candida albicans; assay: Ratio of MIC for Candida albicans 6 harboring cytochrome b G37S mutant to MIC for wild type Candida albicans; format: functional

For `C/C=C/[C@@H]1[C@H]2C[C@@H](C)CC[C@@H]2C(C)=C[C@H]1C(=O)c1c(O)c(-c2ccc(O)cc2)c[nH]c1=O` [ILICICOLIN H], the Ratio [1] was 250, the bioavailability [2] was 72% and the Ratio [3] was 250. The MIC [4] was 0.012 µg/mL (≈ 0.0277 µM), the MIC [5] was 0.01 µg/mL (≈ 0.0231 µM) and the MIC [6] was 0.025 µg/mL (≈ 0.0577 µM). The ED90 [7] was 0.01 mg/kg, the Ratio [8] was 250 and the IC50 [9] was 8 ng/mL (≈ 0.0185 µM). It also gave an ED90 [10] of 15.4 mg/kg, an MIC [11] of over 50 µg/mL and an MIC [12] of 0.04 µg/mL (≈ 0.0923 µM). The Ratio [13] was 250, the IC50 [14] was 0.02 µg/mL (≈ 0.0461 µM) and the Ratio [15] was 250. For the same compound, the IC50 [16] was 1.85 nM, the Activity [17] was “Active” and the IC50 [18] was 0.08 µg/mL (≈ 0.185 µM). It also gave an MIC [19] of 0.04 µg/mL (≈ 0.0923 µM), a Ratio [20] of 250 and a Ratio [21] of 250. For the same compound, the Ratio IC50 [22] was over 70, the Ratio [23] was 250 and the MIC [24] was 0.01 µg/mL (≈ 0.0231 µM). For the same compound, the Activity [25] was “inactive”, the Activity [26] was “Active” and the MIC [27] was 0.01 µg/mL (≈ 0.0231 µM). For the same compound, the MIC [28] was 0.01 µg/mL (≈ 0.0231 µM), the IC50 [29] was 200 nM and the MIC [30] was over 50 µg/mL. The clearance [31] was 16 mL/min/kg, the MIC [32] was over 1 µg/mL and the MIC [33] was 0.08 µg/mL (≈ 0.185 µM). It also gave an MIC [34] of 0.1 µg/mL (≈ 0.231 µM), an MIC [35] of 0.01 µg/mL (≈ 0.0231 µM) and an IC50 [36] of over 10 µg/mL. For the same compound, the Ratio [37] was 250, the Ratio [38] was 250 and the MIC [39] was 0.01 µg/mL (≈ 0.0231 µM). For the same compound, the MIC [40] was 0.01 µg/mL (≈ 0.0231 µM), the IC50 [41] was 3 nM and the inhibition at 0.003 µg/mL [42] was 100%. The Ratio [43] was 250.
